The record followed here is ChEMBL document CHEMBL4052828, “Discovery of 4-((7H-Pyrrolo[2,3-d]pyrimidin-4-yl)amino)-N-(4-((4-methylpiperazin-1-yl)methyl)phenyl)-1H-pyrazole-3-carboxamide (FN-1501), an FLT3- and CDK-Kinase Inhibitor with Potentially High Efficiency against Acute Myelocytic Leukemia” (J Med Chem, 2018).

As usually defined, the IC50 is the midpoint of a concentration-inhibition curve. As a reminder, the GI50 is the concentration giving 50% growth inhibition. In general, LD50 refers to the dose at which mortality reaches 50%.

Active and inactive are the calls of the source. The calls are words filed in the database; no cut-off is given here.

For one series, the target named is CDK2/Cyclin A1 (Homo sapiens, UniProt P24941). The experiment in a line: Inhibition of human CDK2/Cyclin A1 using histone H1 as substrate preincubated for 20 mins followed by [gamma-33P]-ATP addition measure after 120 mins by filter binding method. Type of series: protein-complex assay. The gist of the method: (§1)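 Compound preincubated with kinase 20 min at room temperature. Filter-binding read-out, curve-fitted IC50; mean ± SD of three independent experiments.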

Series [1] addresses T1, Receptor-type tyrosine-protein kinase FLT3 (Homo sapiens, UniProt P36888).
T1 sequence (P36888 whole entry): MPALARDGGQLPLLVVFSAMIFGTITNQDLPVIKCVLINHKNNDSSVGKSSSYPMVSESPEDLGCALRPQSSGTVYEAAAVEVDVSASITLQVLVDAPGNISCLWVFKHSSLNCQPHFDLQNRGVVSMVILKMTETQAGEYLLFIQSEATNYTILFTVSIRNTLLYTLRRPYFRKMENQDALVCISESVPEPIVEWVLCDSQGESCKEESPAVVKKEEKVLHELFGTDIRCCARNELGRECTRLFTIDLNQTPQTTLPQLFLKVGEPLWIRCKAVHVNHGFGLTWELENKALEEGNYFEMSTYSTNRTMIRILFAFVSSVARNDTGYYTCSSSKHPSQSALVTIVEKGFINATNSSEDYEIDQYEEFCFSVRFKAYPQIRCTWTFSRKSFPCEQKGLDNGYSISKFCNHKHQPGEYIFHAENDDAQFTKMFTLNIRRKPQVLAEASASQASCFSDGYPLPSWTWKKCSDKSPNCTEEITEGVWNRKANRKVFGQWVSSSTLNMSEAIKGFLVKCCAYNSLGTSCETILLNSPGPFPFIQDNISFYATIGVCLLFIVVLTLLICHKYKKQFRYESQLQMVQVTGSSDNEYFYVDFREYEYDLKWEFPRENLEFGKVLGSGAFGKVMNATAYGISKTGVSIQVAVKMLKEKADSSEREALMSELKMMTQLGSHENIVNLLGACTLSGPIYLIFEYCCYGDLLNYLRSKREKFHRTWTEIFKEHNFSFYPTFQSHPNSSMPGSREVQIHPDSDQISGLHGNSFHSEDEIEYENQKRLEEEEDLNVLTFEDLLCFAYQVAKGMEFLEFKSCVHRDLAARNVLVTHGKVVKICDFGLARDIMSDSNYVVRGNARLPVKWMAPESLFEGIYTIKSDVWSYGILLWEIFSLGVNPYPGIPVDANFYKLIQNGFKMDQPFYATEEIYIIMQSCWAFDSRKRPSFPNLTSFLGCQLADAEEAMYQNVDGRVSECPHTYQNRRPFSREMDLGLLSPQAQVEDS
The experiment in a line: Inhibition of human FLT3 using EAIYAAPFAKKK as substrate preincubated for 20 mins followed by [gamma-33P]-ATP addition measure after 120 mins by filter binding method. The gist of the method:
as §1

For series [2], the system named is MV4-11. The experiment in a line: Growth inhibition of human MV4-11 cells after 72 hrs by CellTiter-Glo assay. The format is functional, cell-based. Particulars: MV4-11, 72 h. The gist of the method: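 MV4-11 cells grown in IMDM with 10% FBS, 2% L-glutamine and 1% pen/strep at 37 °C, 5% CO2. Seeded at 10000 cells/well and exposed to compound at various concentrations for 72 h. Viability read by CellTiter-Glo luminescence.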
In general terms: In ATP-based viability assays light output follows the ATP content of the culture.

The test system of a further series is NCI-H82. As to the kind of experiment: Growth inhibition of human NCI-H82 cells after 72 hrs by CellTiter-Glo assay. Type of series: functional. The conditions noted are these: NCI-H82, 72 h.
Series [3] is described as follows: Terminal half life in human liver microsomes by LC-MS/MS analysis. Type of series: ADME, microsome. Particulars: read-out: beta t1/2 (converted). The gist of the method: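 Metabolic stability measured by incubating compound in human, rat, mouse, dog and monkey liver microsomes. Terminal t1/2 determined.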
(Liver microsomes are vesicles of endoplasmic reticulum, rich in cytochrome P450 enzymes.)

A short description of series [4]: Intrinsic clearance in human liver microsomes by LC-MS/MS analysis. Type of series: ADME, microsome. The conditions noted are these: read-out: CLH.
A short description of series [5]: Intrinsic clearance in rat liver microsomes by LC-MS/MS analysis. The format is ADME, microsome. Particulars: read-out: CLH.
A short description of series [6]: Intrinsic clearance in mouse liver microsomes by LC-MS/MS analysis. Type of series: ADME, microsome. Particulars: read-out: CLH.
The nature of series [7]: Intrinsic clearance in dog liver microsomes by LC-MS/MS analysis. Type of series: ADME, Canis lupus familiaris, microsome. Particulars: read-out: CLH.
Series [8] is described as follows: Intrinsic clearance in cynomolgus monkey liver microsomes by LC-MS/MS analysis. Particulars: read-out: CLH. The format is ADME, Macaca fascicularis, microsome.
Series [9] deals with MV4-11. As to the kind of experiment: Antitumor activity against human MV4-11 cells xenografted in nu/nu mouse assessed as tumor regression at 40 mg/kg, iv qd measured on day 21 relative to vehicle-treated control. Type of series: functional. In a few lines: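 Female nu/nu mice bearing MV4-11 xenografts; dosing began once tumors reached 200 mm3. Given iv once daily for 21 days, with a vehicle-only group. Body weight and tumor size tracked relative to initial values, set as 100%. Tumors weighed at the end of the 22-day treatment period.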

A short description of series [10]: Toxicity in ICR mouse administered via gavage measured for 12 days. The conditions noted are these: in vivo, po.
In series [11] the test system is MV4-11. As to the kind of experiment: Induction of apoptosis in human MV4-11 cells assessed as early apoptotic cells at 0.5 uM after 24 hrs by annexin V-FITC/propidium iodide staining-based flow cytometric method (reference value: 3.54%). The format is functional. For orientation: A flow cytometer gives signals particle by particle.
Series [12] concerns MV4-11. As to the kind of experiment: Induction of apoptosis in human MV4-11 cells assessed as early apoptotic cells at 1 uM after 24 hrs by annexin V-FITC/propidium iodide staining-based flow cytometric method (reference value: 3.54%). The format is functional.
The subject of series [13] is MV4-11. As to the kind of experiment: Cell cycle arrest in human MV4-11 cells assessed as accumulation at G0/G1 phase after 24 hrs by propidium iodide/BrdU staining-based flow cytometric method. The format is functional. The gist of the method: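 Cells treated with compound for 24 h, then fixed. Double-stained with propidium iodide and BrdU for flow cytometric analysis of cell cycle distribution.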

The target of series [14] is Receptor-type tyrosine-protein kinase FLT3 (Homo sapiens) (UniProt P36888). The experiment in a line: Inhibition of FLT3 phosphorylation in human MV4-11 cells at 0.02 to 1 uM after 24 hrs by Western blot analysis. The format is cell-based. In a few lines:
(§2)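 MV4-11 cells treated with increasing concentrations of compound for 24 h. Lysates immunoblotted for phosphorylated FLT3, STAT5, ERK, AKT and Rb.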

Series [15] shares this target. The experiment in a line: Inhibition of FLT3 phosphorylation in human MV4-11 cells assessed as decrease in STAT5 phosphorylation at 0.02 to 1 uM after 24 hrs by Western blot analysis. Type of series: cell-based. The gist of the method: as §2
Series [16] has the same target. As to the kind of experiment: Inhibition of FLT3 phosphorylation in human MV4-11 cells assessed as decrease in AKT phosphorylation at 0.02 to 1 uM after 24 hrs by Western blot analysis. The format is cell-based. In a few lines: as §2
A further series deals with MGC-803. As to the kind of experiment: Growth inhibition of human MGC803 cells after 72 hrs by CellTiter-Glo assay. The format is functional. The conditions noted are these: MGC-803, 72 h.

Turning to `CN1CCN(Cc2ccc(NC(=O)c3n[nH]cc3Nc3ncnc4[nH]ccc34)cc2)CC1`, the IC50 at CDK2/Cyclin A1 was 2.47 nM; in series [1], 0.27 to 0.28 nM; in the series on MV4-11 [2], 8 nM. Further, the GI50 is 110 nM in the series with NCI-H82 and 370 nM in the series with MGC-803. Also, in [3], the half-life is 1.72 h. Also, the CLint scaled in [4] was 13.3 mL/min/kg; in series [5] it was 40.3 mL/min/kg; in series [6] it was 139 mL/min/kg; in series [7], 129 mL/min/kg; in series [8], 36.5 mL/min/kg. For the same molecule, the Activity in the series with MV4-11 [9] is 81.33%; in the series with MV4-11 [11] it was 28.54%; in the series on MV4-11 [12], 31.56%; in the series on MV4-11 [13], “Dose-dependent effect”. In series [10], this molecule came in with an LD50 at 288 h of 186 mg/kg. Further, the inhibition entry in series [14], in series [15] and in series [16] was “Active” in each case.
